Reference: paper PMC4674087 (ChemMedChem, 2015)
Converted amounts (≈) assume the structure as drawn. “And” between values parts separate entries of the source, which are not always exact repeats. Equal values may be shown once. Values belong to the compound of their own block, whether it stands above or below them.

Tests used:
[1] = test system: mitochondrial permeability transition pore (mtPTP); test: Calcium retention capacity; format: biochemical, mouse; conditions: for CRC/CRC0: at 1.56 µM, average ±SEM, n≥3
[2] = test system: mitochondrial permeability transition pore (mtPTP); test: Mitochondrial swelling assay; format: biochemical, mouse; conditions: for EC50: read-out: mitochondrial swelling EC50, isolated mouse liver mitochondria
[3] = HeLa cell viability assay; format: cell-based, human; conditions: human, HeLa cells, with verapamil (20 µM) or CsH (2 µg/mL)
Method in brief: (§1)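 HeLa cells are grown in DMEM with 10% FBS at 37 °C and 5% CO2, seeded at 1×10^4 per well, and left to adhere for 6 h. They are then exposed for 24 h to a range of test compound concentrations or 1% DMSO vehicle, with 20 µM verapamil or 2 µg/mL CsH present. Relative viable cell number is read with the CellTiter 96 Aqueous One kit.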

[4] = test system: mitochondrial permeability transition pore (mtPTP); test: Chemical activation of mtPTP; format: biochemical, mouse; conditions: 1.56 µM; 10 µM Ca2+ plus PhAsO, diamide, Cu(OP)2 or NEM
[5] = test system: exon 9 col6a1 morphant zebrafish; test: Zebrafish ColVI myopathy model, muscle birefringence; format: in vivo; conditions: 48 hpf; 5 and 10 µM in fish water, added at 21 hpf; ANOVA p < 0.05
[6] = Microsomal stability, human liver microsomes; format: in vitro ADME
HeLa cells [7] = test: Oxygen consumption of HeLa cells; format: cell-based, human; conditions: CsH present
Method in brief: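 HeLa monolayers are seeded at 3×10^4 per well in DMEM and cultured for 24 h. Medium is replaced by serum- and antibiotic-free unbuffered DMEM (pH 7.4) containing 2 µg/mL CsH or 20 µM verapamil. Oxygen consumption is measured on a Seahorse XF24 with sequential additions, and protein per well is quantified by BCA afterwards. Results are mean ± SD of a representative experiment, repeated four times.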

adenosine A3 = target: T1, adenosine A3 (Homo sapiens, UniProt P0DMS8); test: Eurofins LeadProfilingScreen panel; format: binding; conditions: read-out: inhibition of adenosine A3
T1 sequence (P0DMS8 1-318): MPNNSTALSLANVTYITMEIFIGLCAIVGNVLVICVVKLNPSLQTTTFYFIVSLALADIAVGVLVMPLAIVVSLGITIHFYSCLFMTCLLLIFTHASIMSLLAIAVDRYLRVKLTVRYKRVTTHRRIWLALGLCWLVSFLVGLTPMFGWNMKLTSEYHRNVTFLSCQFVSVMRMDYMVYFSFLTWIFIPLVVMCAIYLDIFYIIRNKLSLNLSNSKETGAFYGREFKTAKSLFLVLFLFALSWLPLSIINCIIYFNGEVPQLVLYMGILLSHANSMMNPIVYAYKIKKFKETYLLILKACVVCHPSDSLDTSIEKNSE

[8] = test system: isolated mouse liver mitochondria; test: Oxygen consumption of isolated mouse liver mitochondria; format: biochemical
HeLa cells [9] = test: HeLa cell viability assay; format: cell-based, human; conditions: 24 h, CsH or verapamil present
Method in brief: as §1

[10] = Plasma protein binding, mouse; format: in vitro ADME
[11] = Microsomal stability, mouse liver microsomes; format: in vitro ADME
[12] = test system: exon 9 col6a1 morphant zebrafish; test: Zebrafish ColVI myopathy model, motor activity; format: in vivo; conditions: 5 and 10 µM in fish water, added at 21 hpf
[13] = target: human norepinephrine transporter (NET) (Homo sapiens, UniProt P23975); test: Eurofins LeadProfilingScreen panel; format: binding; conditions: read-out: inhibition of human norepinephrine transporter (NET)
human norepinephrine transporter (NET), sequence (P23975 whole entry): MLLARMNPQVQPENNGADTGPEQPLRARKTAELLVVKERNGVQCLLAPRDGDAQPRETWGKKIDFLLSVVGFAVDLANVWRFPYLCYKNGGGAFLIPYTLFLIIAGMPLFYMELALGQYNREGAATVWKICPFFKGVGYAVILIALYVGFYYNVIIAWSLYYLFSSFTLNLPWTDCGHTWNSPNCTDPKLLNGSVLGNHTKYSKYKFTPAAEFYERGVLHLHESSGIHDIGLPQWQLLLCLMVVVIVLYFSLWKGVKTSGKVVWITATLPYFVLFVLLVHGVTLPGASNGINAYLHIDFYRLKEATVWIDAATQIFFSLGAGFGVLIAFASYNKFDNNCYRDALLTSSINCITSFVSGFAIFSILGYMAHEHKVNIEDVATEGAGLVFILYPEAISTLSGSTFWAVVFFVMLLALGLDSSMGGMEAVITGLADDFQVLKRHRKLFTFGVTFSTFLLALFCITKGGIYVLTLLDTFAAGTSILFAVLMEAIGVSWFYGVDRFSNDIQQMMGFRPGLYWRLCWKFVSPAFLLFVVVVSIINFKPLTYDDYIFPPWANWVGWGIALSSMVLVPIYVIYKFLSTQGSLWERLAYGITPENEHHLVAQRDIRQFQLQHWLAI

Aqueous solubility = format: physicochemical; conditions: PBS
[14] = test system: other 66 targets in the panel (GPCRs, ion channels, transporters); test: Eurofins LeadProfilingScreen panel, remaining targets; format: binding; conditions: 10 µM
[15] = Plasma protein binding, human; format: in vitro ADME
human mtPTP = test: CRC of HeLa cells; format: cell-based
Plasma stability, human = format: in vitro ADME
Plasma stability, mouse = format: in vitro ADME
[16] = isolated mouse liver mitochondria

Compound: Cc1ccc(Cl)cc1NC(=O)c1cc(-c2ccc(F)c(O)c2)on1 [Compound 63, N-(5-Chloro-2-methylphenyl)-5-(4-fluoro-3-hydroxyphenyl)isoxazole-3-carboxamide]
CRC/CRC0 [1, 16]: 15.21±1.26 and 15.2 −1.3

Compound: COc1cc(NC(=O)c2cc(-c3cccc(O)c3)on2)cc(OC)c1OC [Compound 1, 5-(3-hydroxyphenyl)-N-(3,4,5-trimethoxyphenyl)isoxazole-3-carboxamide]
CRC/CRC0 [1, 16]: 1.18 −0.06

Second part, led by results:

EC50 [2]: 10 nM
Compound: COc1ccc(-c2cc(C(=O)Nc3cc(Cl)cnc3C)no2)cc1O [Compound 54, N-(5-Chloro-2-methylpyridin-3-yl)-5-(3-hydroxy-4-methoxyphenyl)isoxazole-3-carboxamide]
CC50 at 24 h [3]: > 50 µM | CRC/CRC0 [1, 16]: 10.10±1.14 and 10.1 −1.1

half-life [6]: > 60 min | microsomal CLint [6]: < 116 µL/min/mg | FCCP-stimulated and oligomycin-insensitive respiration (HeLa cells [7]): No statistically significant differences | inhibition at 10 µM (adenosine A3): 51% | respiratory control ratios, FCCP-stimulated and oligomycin-insensitive respiration [8]: No statistically significant differences | fraction unbound [10]: < 0.01 | recovery [10]: 0% | half-life [11]: < 15 min | microsomal CLint [11]: > 462 µL/min/mg | inhibition at 10 µM [13]: 79% | Aqueous solubility (Aqueous solubility; pH 7.4): 16.1 µM | solubility (Aqueous solubility; pH 7.4, aqueous buffer, Aqueous solubility): 16 µM (≈ 5.55 µg/mL) | fraction unbound [15]: 0.11 | recovery [15]: 76% | half-life (Plasma stability, human): > 120 min | half-life (Plasma stability, mouse): < 30 min
Compound: Cc1c(Cl)cccc1NC(=O)c1cc(-c2ccc(F)c(O)c2)on1 [Compound 60, N-(3-Chloro-2-methylphenyl)-5-(4-fluoro-3-hydroxyphenyl)isoxazole-3-carboxamide]
mtPTP transition from closed to open after chemical activators [4]: prevented | muscle birefringence (structural muscle defects) [5]: significant recovery of muscle defects | mtPTP opening (swelling) induced by 50 µM Ca2+ load ([2]; 1.56 µM compound): abolished | CC50 at 24 h [3]: 39.5 ± 4.65 µM | concentration up to which not cytotoxic (HeLa cells [9]): 12.50 µM | motor function (spontaneous coiling events, touch-evoked response) [12]: dramatic improvement in motor function | inhibition of the other 66 targets in the panel [14]: ≤ 43% | CRC after treatment of intact HeLa cells, wash, then permeabilization (human mtPTP; 1.56 µM, 30 min): effective following treatment of intact human cells | CRC ratios of permeabilized HeLa cells (human mtPTP; increasing concentrations of 60): increased CRC ratios | Ca2+ load required for mtPTP opening ([1]; 1.56 µM compound, 20 µM Ca2+ pulses, solvent control 80): ~ 960 nmol (mg protein)^−1 | CRC/CRC0 [1, 16]: 12.14±0.55 and 12.1 −0.6 | compound-to-solvent CRC ratio reached on augmenting the concentration ([1]; concentration-response, Figure 4D trace a): 15 | maximum CRC ratio relative to CsA-treated mitochondria [1, 16]: ~ 3 fold | effect on CRC in combination with 2 µM CsA ([1]; various concentrations of 60 plus 2 µM CsA): synergistic

EC50 [2]: 0.0076 nM
Compound: COc1ccc(-c2cc(C(=O)Nc3cc(Cl)ccc3C)no2)cc1O [Compound 46, N-(5-Chloro-2-methylphenyl)-5-(3-hydroxy-4-methoxyphenyl)isoxazole-3-carboxamide]
CC50 at 24 h [3]: > 50 µM | CRC/CRC0 [1, 16]: 10.02±0.34
